Bioassay records: PubChem BioAssay, several laboratories
A selection: hits, their analogues and other compounds. The true share with any hit is near 2.2%.
Runt-SMMHC FRET: blocks binding of human RUNX1 Runt domain to CBFb-SMMHC; Cerulean-Runt/Venus-CBFb-SMMHC FRET ratio 530/480, 1 h; inhibition, % at 20 µM; actives 0.74% (n = 220,000);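 active = mean inhibition across duplicate retests at 20 µM reaching about 50%, limit read from the data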;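 also: 0% = DMSO wells and 100% = wells with excess untagged CBFb-SMMHC; inhibitors lower the FRET ratio by blocking Runt binding to CBFb-SMMHC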
Runt-CBFb FRET: inhibitors of human RUNX1 Runt domain binding to CBFb; actives 0.46% (n = 220,000); inhibition, % at 20 µM; AID 1496; Q01196+Q13951; Cerulean-Runt/Venus-CBFb FRET ratio 530/480, 1 h;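 active = inhibition over about 50% at 20 µM in the single-dose screen, limit read from the data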;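 also: 0% = DMSO wells and 100% = excess unlabeled CBFb competitor control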
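Schedule: protein complex preformed 1 h, compound exposure 1 h, room temperature, dark; test system: Cerulean-labeled Runt domain protein; amount: 100 nM per protein; buffer or medium: Tris 50 mM pH 7.5, KCl, K2SO4, 0.01% BSA; read-out: loss of energy transfer signal; detection: FRET fluorescence; controls: 5 µM unlabeled CBFb as full-inhibition high control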
Tb hexokinase: blocks Trypanosoma brucei hexokinase 1 activity. recombinant TbHK1, G6PDH-coupled NADH A340. inhibition, % at 10 µM. actives 0.11% (n = 220,000). AID 1430;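 active = inhibition of 50% or more in the single-dose primary screen; inactive = inhibition below 50%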
RanGTP-Imp inh: disruptors of Ran-importin-beta complex formation – biochemical, FRET, CFP-Ran, YFP-importin-beta, homogeneous, primary screen; AID 2216; actives 1.1% (n = 300,000); cell-free CFP-Ran/YFP-importin-beta FRET ratio; inhibition, % (test concentration not listed);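 active = more than half of the replicate wells show a fall in the fluorescence ratio signal beyond about 16%, limit read from the data, passing the limit was not always enough; inconclusive = exactly half of the replicate wells pass the set limit; inactive = fewer than half of replicates pass the limit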;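 also: 0% = DMSO wells and 100% = Ran loaded with GDP instead of GTP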
Hck Nef HTS: inhibitors of human Hck kinase activated by Nef; P08631; actives 0.68% (n = 220,000); Recombinant Hck-YEEI plus Nef, Z-Lyte FRET kinase assay; inhibition, % at 20 µM; AID 463187;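 active = Hck-Nef kinase inhibition above about 50%, limit read from the data; inactive = inhibition below that limit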;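 also: 0% = DMSO with Hck plus Nef and 100% = Hck alone without Nef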
Target sequence (P08631 whole entry, looked up): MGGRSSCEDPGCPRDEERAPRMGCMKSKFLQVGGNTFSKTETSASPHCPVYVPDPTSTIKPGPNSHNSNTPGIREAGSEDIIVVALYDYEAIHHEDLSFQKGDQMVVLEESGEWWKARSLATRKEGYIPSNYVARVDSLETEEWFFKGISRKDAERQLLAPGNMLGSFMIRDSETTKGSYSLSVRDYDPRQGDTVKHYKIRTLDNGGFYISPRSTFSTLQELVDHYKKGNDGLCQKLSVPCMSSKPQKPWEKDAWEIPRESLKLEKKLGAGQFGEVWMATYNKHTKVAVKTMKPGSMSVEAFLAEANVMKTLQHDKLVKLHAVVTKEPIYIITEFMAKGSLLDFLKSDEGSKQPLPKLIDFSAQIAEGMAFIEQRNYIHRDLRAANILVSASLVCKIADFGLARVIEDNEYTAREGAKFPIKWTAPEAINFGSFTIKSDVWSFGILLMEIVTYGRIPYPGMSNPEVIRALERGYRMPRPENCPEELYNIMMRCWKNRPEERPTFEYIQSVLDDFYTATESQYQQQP
14-3-3 Bad inh: disrupts binding of bovine 14-3-3 zeta to phospho-Bad peptide; actives 0.71% (n = 220,000); inhibition, % at 21.7 µM; P63103; TR-FRET 14-3-3zeta/Dy647-pBad peptide displacement, 1 h; AID 781;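 active = inhibition above about 70%, limit read from the data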;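 also: 0% = full 14-3-3 plus peptide FRET controls and 100% = background without 14-3-3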
YIC counter: counter-screen: alters YIC FRET probe signal; shares compounds with RanGTP-Imp inh; Purified YIC probe, intramolecular FRET ratio YFP/CFP; IC50, µM; actives 40% (n = 1,000);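 active = fitted half-maximal inhibitory concentration no more than tenfold above the top dose tested; inconclusive = flat fit with 30 to 70% activity, or poor fit; inactive = half-maximal concentration beyond tenfold above the top dose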
The depositor's hits bear a star; ? = inconclusive; . = no result shown.

SMILES	Runt-SMMHC FRET	Runt-CBFb FRET	Tb hexokinase	RanGTP-Imp inh	Hck Nef HTS	14-3-3 Bad inh	YIC counter
C/C(=N\NC(=O)c1nnn(-c2nonc2N)c1C(C)C)c1ccc2ccccc2c1	.	.	.	2	.	.	.
Cc1cccc(-n2c(C)cc(/C=C3\C(=N)N4N=C(CC(C)C)SC4=NC3=O)c2C)c1	9	-22	34	26*	5	-11	>50
CC1CCN(c2nc3ccccc3nc2C(C#N)C(=O)OC2CCCCC2)CC1 (stereo not given)	-17	-1	16	20*	1	.	15*
COc1cccc(CN2CCN(C(=O)c3ccco3)CC2)c1	.	.	.	2	.	.	.
CC1(C)CC(=O)C/C(=N\NC(=O)Cc2ccccc2)C1	1	3	3	26*	-2	-2	>50
O=C1COC(c2ccccc2)C2CCCCN12 (stereo not given)	1	3	-1	0	-4	-1	.
O=C(NC1CCCCCC1)c1ccc2nc3cc(Cl)ccc3c(=O)n2c1	0	7	-6	12	26	5	.
COc1cc(Nc2ncnc(N)n2)cc(OC)c1OC	1	-1	6	4	48	-5	.
CSc1ccc(CNC(=O)Cn2nc(C)c3c(C)n(-c4ccc(C)cc4)nc3c2=O)cc1	.	.	.	0	.	.	.
N#CC1=C(N)SC(N)=C(C#N)C1c1cccc(O)c1	32	23	-11	22*	4	-2	>50
Cc1ccc2cc(C#N)c(N3CCCN(C(=O)c4cnccn4)CC3)nc2c1	.	.	.	6	.	.	.
Cn1cnnc1SCC(=O)c1cc2ccccc2oc1=O	5	13	-3	18*	-1	-5	>50
CCOC(=O)Cc1csc(NC(=O)C(NC(=O)C2CCCCC2)C(C)C)n1 (stereo not given)	4	1	10	3	18	-5	.
Cc1c(C(=O)C(=O)N2CCCc3ccccc32)c2ccccc2n1C	0	1	-27	0	5	2	.
O=C(NC1CC1)c1ccc2c(Cl)c3c(nc2c1)CCCC3	0	-4	2	17*	22	-1	>50
O=C(NNc1c2ccccc2nc2ccccc12)c1ccc(O)cc1O	48	13	-10	38*	0	14	>50
O=C1CC(c2cccs2)Cc2nc(NC(=O)C3CC3)ncc21 (stereo not given)	1	2	33	7	-11	1	.
N#CC1=C(N)Oc2cc(N)ccc2C1c1cc(Br)cs1 (stereo not given)	.	.	.	-9	.	.	.
O=c1[nH]c(Nc2ccccn2)cc2ccccc12	.	.	.	38*	.	.	>50
CCC(=O)Nc1cccc(NC(=S)NC(=O)c2cccs2)c1	8	0	27	25*	3	-15	>50
COc1ccc(OC)c(S(=O)(=O)n2ccnc2C)c1	3	0	-3	27*	0	-11	>50
O=c1cc(CN2CCN(Cc3ccccc3)CC2)c2ccc(O)cc2o1	.	.	.	38*	.	.	10*
O=C(Nc1ccc(-c2nc3ncccc3o2)cc1)c1ccco1	3	2	-68	0	8	-11	.
COc1ccccc1OCCSc1nc2ccccc2n1CC(O)CO (stereo not given)	.	.	.	7	.	.	.
COc1ccc2cc(C#N)c(N3CCN(C(=O)c4ccccc4C)CC3)nc2c1	6	12	-9	31*	-30	-3	>50
Cn1c(C(=O)N2CCN(C(=O)c3ccco3)CC2)cc2c(=O)n3ccccc3nc21	45	20	-22	3	25	4	.
C=CCNc1sc(C(=O)c2ccc(Br)s2)c(N)c1C#N	-24	-2	-20	19*	1	-10	5.6*
Cc1ccc2cc(C#N)c(N3CCCN(C(=O)C4CCCO4)CC3)nc2c1 (stereo not given)	2	4	3	18*	12	.	26*
C=CCn1c(=O)c(C(=O)Nc2ccc(C)cc2)c(O)c2ccccc21	.	.	.	28*	.	.	>50
CC1=NN(c2ccccc2)C(=O)C1(C)C	-2	.	-2	-4	1	2	.
